Laboratory results reported in ChEMBL document CHEMBL5058577, “EUbOPEN Chemogenomics Library 2 (Multiplex)” (2022).

System: U2OS
Assay: Multiplex assay against U2OS
Assay type: toxicity, cell-based
Conditions: human
Summary of the method: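 Values for tubulin, mitochondrial-mass and membrane-permeability phenotypes are per cents of cells with healthy nuclei. These cells were identified by CellPathfinder machine-learning gating of live cells that had been stained at seeding with Hoechst33342, BioTracker Green Microtubule Cytoskeleton Dye, MitoTracker Red and Annexin V Alexa Fluor 680 and imaged on a CQ1 microscope at 37°C and 5% CO2 after compound addition. The gating first set Hoechst high-intensity objects apart from normal cells, then split normal cells into healthy, pyknosed or fragmented nuclei, and pyknosed cells into mitotic or apoptotic.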

[1] = 12 h, 1 µM, compound concentration 1 uM, replicate 1
[2] = 12 h, 1 µM, compound concentration 1 uM, replicate 2
[3] = 12 h, 10 µM, compound concentration 10 uM, replicate 1
[4] = 12 h, 10 µM, compound concentration 10 uM, replicate 2
[5] = 24 h, 1 µM, compound concentration 1 uM, replicate 1
[6] = 24 h, 1 µM, compound concentration 1 uM, replicate 2
[7] = 24 h, 10 µM, compound concentration 10 uM, replicate 1
[8] = 24 h, 10 µM, compound concentration 10 uM, replicate 2
[9] = 48 h, 1 µM, compound concentration 1 uM, replicate 1
[10] = 48 h, 1 µM, compound concentration 1 uM, replicate 2
[11] = 48 h, 10 µM, compound concentration 10 uM, replicate 1
[12] = 48 h, 10 µM, compound concentration 10 uM, replicate 2

C=CCN1C[C@H](C(=O)N(CCCN(C)C)C(=O)NCC)C[C@@H]2c3cccc4[nH]cc(c34)C[C@H]21 [CABERGOLINE]
Population Apoptotic (%) [1]: 86% | Population Fragmented Nuclei (%) [1]: 13% | Population Healthy Nuclei (%) [1]: 72% | Population Hoechst High Intensity Objects (%) [1]: 2% | Population Membrane Permeable-Phenotype (%) [1]: 3% | Population Mitochondria Different-Phenotype (%) [1]: 1% | Population Mitotic Cells (%) [1]: 13% | Population Normal (%) [1]: 97% | Population Pyknosed Nuclei (%) [1]: 13% | Population Tubulin-Different-Phenotype (%) [1]: 1% | Total Cell Count [1]: 228 | Population Apoptotic (%) [2]: 57% | Population Fragmented Nuclei (%) [2]: 9% | Population Healthy Nuclei (%) [2]: 84% | Population Hoechst High Intensity Objects (%) [2]: 3% | Population Membrane Permeable-Phenotype (%) [2]: 8% | Population Mitochondria Different-Phenotype (%) [2]: 4% | Population Mitotic Cells (%) [2]: 42% | Population Normal (%) [2]: 96% | Population Pyknosed Nuclei (%) [2]: 5% | Population Tubulin-Different-Phenotype (%) [2]: 5% | Total Cell Count [2]: 129 | Population Apoptotic (%) [3]: 69% | Population Fragmented Nuclei (%) [3]: 35% | Population Healthy Nuclei (%) [3]: 52% | Population Hoechst High Intensity Objects (%) [3]: 3% | Population Membrane Permeable-Phenotype (%) [3]: 15% | Population Mitochondria Different-Phenotype (%) [3]: 9% | Population Mitotic Cells (%) [3]: 30% | Population Normal (%) [3]: 96% | Population Pyknosed Nuclei (%) [3]: 11% | Population Tubulin-Different-Phenotype (%) [3]: 11% | Total Cell Count [3]: 228 | Population Apoptotic (%) [4]: 64% | Population Fragmented Nuclei (%) [4]: 17% | Population Healthy Nuclei (%) [4]: 70% | Population Hoechst High Intensity Objects (%) [4]: 2% | Population Membrane Permeable-Phenotype (%) [4]: 13% | Population Mitochondria Different-Phenotype (%) [4]: 21% | Population Mitotic Cells (%) [4]: 35% | Population Normal (%) [4]: 97% | Population Pyknosed Nuclei (%) [4]: 12% | Population Tubulin-Different-Phenotype (%) [4]: 9% | Total Cell Count [4]: 143 | Population Apoptotic (%) [5]: 82% | Population Fragmented Nuclei (%) [5]: 15% | Population Healthy Nuclei (%) [5]: 74% | Population Hoechst High Intensity Objects (%) [5]: 3% | Population Membrane Permeable-Phenotype (%) [5]: 1% | Population Mitochondria Different-Phenotype (%) [5]: 1% | Population Mitotic Cells (%) [5]: 17% | Population Normal (%) [5]: 96% | Population Pyknosed Nuclei (%) [5]: 10% | Population Tubulin-Different-Phenotype (%) [5]: 0% | Total Cell Count [5]: 295 | Population Apoptotic (%) [6]: 64% | Population Fragmented Nuclei (%) [6]: 7% | Population Healthy Nuclei (%) [6]: 83% | Population Hoechst High Intensity Objects (%) [6]: 1% | Population Membrane Permeable-Phenotype (%) [6]: 9% | Population Mitochondria Different-Phenotype (%) [6]: 4% | Population Mitotic Cells (%) [6]: 35% | Population Normal (%) [6]: 98% | Population Pyknosed Nuclei (%) [6]: 8% | Population Tubulin-Different-Phenotype (%) [6]: 6% | Total Cell Count [6]: 162 | Population Apoptotic (%) [7]: 65% | Population Fragmented Nuclei (%) [7]: 33% | Population Healthy Nuclei (%) [7]: 54% | Population Hoechst High Intensity Objects (%) [7]: 3% | Population Membrane Permeable-Phenotype (%) [7]: 10% | Population Mitochondria Different-Phenotype (%) [7]: 5% | Population Mitotic Cells (%) [7]: 34% | Population Normal (%) [7]: 96% | Population Pyknosed Nuclei (%) [7]: 11% | Population Tubulin-Different-Phenotype (%) [7]: 4% | Total Cell Count [7]: 228 | Population Apoptotic (%) [8]: 88% | Population Fragmented Nuclei (%) [8]: 14% | Population Healthy Nuclei (%) [8]: 75% | Population Hoechst High Intensity Objects (%) [8]: 2% | Population Membrane Permeable-Phenotype (%) [8]: 13% | Population Mitochondria Different-Phenotype (%) [8]: 12% | Population Mitotic Cells (%) [8]: 11% | Population Normal (%) [8]: 97% | Population Pyknosed Nuclei (%) [8]: 10% | Population Tubulin-Different-Phenotype (%) [8]: 10% | Total Cell Count [8]: 165 | Population Apoptotic (%) [9]: 88% | Population Fragmented Nuclei (%) [9]: 13% | Population Healthy Nuclei (%) [9]: 77% | Population Hoechst High Intensity Objects (%) [9]: 2% | Population Membrane Permeable-Phenotype (%) [9]: 5% | Population Mitochondria Different-Phenotype (%) [9]: 1% | Population Mitotic Cells (%) [9]: 11% | Population Normal (%) [9]: 97% | Population Pyknosed Nuclei (%) [9]: 8% | Population Tubulin-Different-Phenotype (%) [9]: 3% | Total Cell Count [9]: 405 | Population Apoptotic (%) [10]: 93% | Population Healthy Nuclei (%) [10]: 73% | Population Hoechst High Intensity Objects (%) [10]: 3% | Population Membrane Permeable-Phenotype (%) [10]: 4% | Population Mitochondria Different-Phenotype (%) [10]: 4% | Population Mitotic Cells (%) [10]: 6% | Population Normal (%) [10]: 96% | Population Pyknosed Nuclei (%) [10]: 13% | Total Cell Count [10]: 221 | Population Apoptotic (%) [11]: 86% | Population Fragmented Nuclei (%) [11]: 30% | Population Healthy Nuclei (%) [11]: 57% | Population Hoechst High Intensity Objects (%) [11]: 3% | Population Membrane Permeable-Phenotype (%) [11]: 7% | Population Mitochondria Different-Phenotype (%) [11]: 1% | Population Mitotic Cells (%) [11]: 13% | Population Normal (%) [11]: 96% | Population Pyknosed Nuclei (%) [11]: 12% | Population Tubulin-Different-Phenotype (%) [11]: 3% | Total Cell Count [11]: 303 | Population Apoptotic (%) [12]: 87% | Population Fragmented Nuclei (%) [12]: 13% | Population Healthy Nuclei (%) [12]: 66% | Population Hoechst High Intensity Objects (%) [12]: 4% | Population Membrane Permeable-Phenotype (%) [12]: 9% | Population Mitochondria Different-Phenotype (%) [12]: 9% | Population Mitotic Cells (%) [12]: 12% | Population Normal (%) [12]: 95% | Population Pyknosed Nuclei (%) [12]: 20% | Population Tubulin-Different-Phenotype (%) [12]: 5% | Total Cell Count [12]: 206
